These results are taken from ChEMBL document CHEMBL4680165, “β-Lactams with antiproliferative and antiapoptotic activity in breast and chemoresistant colon cancer cells” (Eur J Med Chem, 2020).

Molecules are shown by their SMILES. Calls of active or inactive are those of the source. No cut-off for these calls is given here.

Test [1] has as its system MCF7. Nature of the test: Induction of apoptosis in human MCF7 cells assessed as downregulation of survivin expression level at 0.05 to 0.5 uM after 48 to 72 hrs by Western blot analysis. As to conditions: dose 0.05-0.5 µM, time 48-72 hrs. It counts as functional, cell-based. Summed up:
(§1)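 MCF-7 cells (1 × 10^5 per flask) were treated at 0.05, 0.1 and 0.5 µM for 48 and 72 h; vehicle was 0.1% v/v ethanol. Lysis was in RIPA buffer with protease and phosphatase inhibitors. Equal protein (BCA) was run on 12% SDS-PAGE and blotted for Mcl-1, Bcl-2 and survivin, with GAPDH as loading control and ECL detection. Three independent experiments.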

For test [2], the system named is HT-29. In words: Cell cycle arrest in human HT-29 cells assessed as accumulation at G2/M phase at 1 uM measured by PI staining based flow cytometry analysis. It counts as functional. As to conditions: TDE = time-dependent effect. In a few lines:
(§2)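 Cells (1 × 10^5/well) were treated at 1 µM for 24, 48 and 72 h; vehicle was 0.1% v/v ethanol. Cells were trypsinised, fixed in ice-cold 70% ethanol overnight at −20 °C, then stained with PI (50 µg/mL) plus DNase-free RNase A (50 µg/mL) at 37 °C for 30 min. DNA content of 10,000 cells per group was read by flow cytometry at 488 nm.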

The test system of test [3] is HT-29. Nature of the test: Induction of apoptosis in human HT29 cells assessed as necrotic cells at 1 uM after 48 hrs by Annexin V-FITC and propidium iodide staining based flow cytometry (reference value: 3 %). It counts as functional. In a few lines: (§3)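 HT-29 cells were treated at 1 µM for 24, 48 and 72 h against an untreated control. Cells were stained with Annexin V in binding buffer (HEPES pH 7.4, NaCl, CaCl2) for 30 min on ice in the dark, washed, resuspended in PI-containing buffer and read at once by flow cytometry. Quadrants: early apoptotic, late apoptotic, necrotic (Annexin V−/PI+).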

In test [4] the test system is MCF7. In words: Antiproliferative activity against human MCF7 cells assessed as reduction in cell viability after 72 hrs by alamar blue assay. To be noted: MCF7, 72 h. It counts as functional, cell-based. In a few lines:
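Cells seeded at 5 x 10^3/well (MCF-7) or 1 x 10^4/well (HT-29, HEK-293T) and treated after 24 h with serial dilutions (0.001-100 µM) in 1% v/v ethanol vehicle. Alamar Blue 10% v/v added at 72 h, then 3-5 h at 37 °C in the dark; fluorescence ex 530/em 590 nm. Viability relative to vehicle; IC50 from dose-response curves; mean of three experiments in triplicate.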

Test [5] relates to MCF7. Nature of the test: Cell cycle arrest in human MCF7 cells assessed as accumulation at G2/M phase at 1 uM measured after 72 hrs by PI staining based flow cytometry analysis (reference value: 24 %). It counts as functional. In a few lines: as §2
Test [6] relates to HT-29. In words: Induction of apoptosis in human HT29 cells assessed as cell apoptosis at 1 uM after 48 hrs by Annexin V-FITC and propidium iodide staining based flow cytometry. The test is classed as functional. In a few lines:
as §3

Test [7] has as its system MCF7. Nature of the test: Induction of apoptosis in human MCF7 cells assessed as downregulation of Bcl-2 expression level measured after 48 hrs by Western blot analysis. It counts as functional, cell-based. To be noted: dose 0.05-0.5 µM. Summed up: as §1
Test [8] has as its system MCF7. In words: Induction of apoptosis in human MCF7 cells assessed as total apoptotic cells at 0.01 uM after 48 hrs by Annexin V-FITC and propidium iodide staining based flow cytometry (reference value: 10 %). The test is classed as functional. Summed up:
(§4)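 MCF-7 cells were seeded at 1 × 10^5 cells/mL and treated for 48 h at 0.01, 0.1 and 1 µM; vehicle was 0.1% v/v ethanol. Annexin V staining was done on ice in the dark for 30 min in HEPES/NaCl/CaCl2 binding buffer, followed by PI. Flow cytometry scored early apoptotic (Annexin V+/PI−) and late apoptotic (Annexin V+/PI+) cells; total apoptotic is Annexin V-positive cells.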

Test [9] deals with HT-29. Nature of the test: Antiangiogenic activity in human HT-29 cells assessed as increase in IL-1RA secretion at 5 uM after 24 hrs by ELISA. It counts as functional, cell-based. In a few lines: (§5)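 HT-29 cells at 5 x 10^4 per well, cultured 24 h and then exposed to 5 µM compound. Conditioned medium collected on ice and stored at -80 °C. Cytokines and angiogenic, vascular-injury and chemokine factors measured by multiplex panels with overnight supernatant incubation (Angiogenesis Panel 1 and Vascular Injury Panel 2 same day). Medium undiluted except 1:4 for Vascular Injury Panel 2. Secretion normalised to lysate protein by BCA.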

The subject of test [10] is MCF7. Nature of the test: Induction of apoptosis in human MCF7 cells assessed as downregulation of Mcl-1 expression level measured after 48 hrs by Western blot analysis. It counts as functional, cell-based. As to conditions: dose 0.05-0.5 µM. In a few lines:
as §1

Test [11] has as its system HT-29. In words: Antiangiogenic activity in human HT29 cells assessed as reduction in VEGF secretion at 5 uM after 24 hrs by ELISA. It counts as functional, cell-based. In a few lines: as §5
The species named for a further test is Bos taurus. Nature of the test: Inhibition of bovine brain tubulin polymerization at 10 uM measured at 30 sec interval for 30 mins in presence of GTP by turbidimetry-based spectrophotometric method.
For test [12], the target named is T1, Tubulin (Homo sapiens) (UniProt P68371+Q9H4B7+P0DPH7+P68366+Q13509+Q71U36+P04350+Q3ZCM7+P07437+P68363+Q9BQE3+Q6PEY2+Q13885+Q9BVA1+Q9BUF5). Nature of the test: Induction of microtubule depolymerization in human MCF7 cells at 10 to 100 nM after 16 hrs by immunofluorescence staining based confocal microscopic analysis. It counts as cell-based. To be noted: dose 10-100 nM. Summed up:
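MCF-7 cells seeded 1 × 10^5 cells/mL on chamber slides, exposed 16 h to vehicle [1% ethanol (v/v)] or test agent (0.01, 0.05, 0.1 µM). Fixed in 4% paraformaldehyde, permeabilised in 0.5% Triton X-100, blocked in 5% BSA, then stained with anti-α-tubulin-FITC (DM1A) 2 h rt, Alexa Fluor 488 1 h, DAPI mount. Confocal imaging; three independent experiments.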

The test system of test [13] is MCF7. Nature of the test: Cell cycle arrest in human MCF7 cells assessed as accumulation at G2/M phase at 1 uM measured after 24 hrs by PI staining based flow cytometry analysis (reference value: 24 %). It counts as functional. Summed up: as §2
Test [14] is described as follows: Selectivity index, ratio of IC50 for human MCF7 cells to IC50 for human HT-29 cells assessed as reduction in cell viability after 72 hrs by alamar blue assay. It counts as functional.
Test [15] concerns the target T1, Tubulin (Homo sapiens). Nature of the test: Induction of microtubule depolymerization in human MCF7 cells assessed as induction of cell detachment and loss of radical distribution at 100 nM for 5 hrs by immunofluorescence staining based confocal microscopic analysis. Summed up:
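MCF-7 cells were seeded at 1 × 10^5 cells/mL on chamber slides and treated at 0.01, 0.05 and 0.1 µM. Controls were vehicle (1% v/v ethanol), CA-4 (0.01 µM) and paclitaxel (1 µM). Cells were fixed and stained with anti-α-tubulin-FITC (DM1A) and Alexa Fluor 488, then counterstained with DAPI. Imaging was by confocal microscopy over three separate experiments.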

Test [16] deals with HT-29. Nature of the test: Induction of apoptosis in human HT29 cells assessed as cell apoptosis at 1 uM after 24 hrs by Annexin V-FITC and propidium iodide staining based flow cytometry. The test is classed as functional. Summed up: as §3
For test [17], the system named is MCF7. In words: Induction of apoptosis in human MCF7 cells assessed as late apoptotic cells after 48 hrs by Annexin V-FITC and propidium iodide staining based flow cytometry. As to conditions: dose 10-1000 nM. The test is classed as functional, cell-based. Summed up:
as §4

Test [18] has as its system HT-29. In words: Induction of apoptosis in human HT29 cells assessed as necrotic cells at 1 uM after 24 hrs by Annexin V-FITC and propidium iodide staining based flow cytometry (reference value: 3 %). It counts as functional. Summed up:
as §3

For test [19], the system named is HT-29. Nature of the test: Induction of apoptosis in human HT29 cells assessed as necrotic cells at 1 uM after 72 hrs by Annexin V-FITC and propidium iodide staining based flow cytometry (reference value: 3 %). The test is classed as functional. In a few lines:
as §3

Consider `COc1ccc([C@H]2[C@H](O)C(=O)N2c2cc(OC)c(OC)c(OC)c2)cc1F`, for which the outcome in the test on MCF7 [1], in the test with HT-29 [9], at Tubulin (Homo sapiens) [12] and at Tubulin (Homo sapiens) [15] was Active. The Activity result was “Tde” in the test with HT-29 [2]; 11% in the test on HT-29 [3]; 60% with MCF7 [5]; 25% in the test on HT-29 [6]; “Dose-dependent effect” in the test on MCF7 [7]; 13% in the test on MCF7 [8]. Besides, the Activity result in the test with MCF7 [10] was “Dose-dependent effect”; in the test with MCF7 [13] it was 66%; with HT-29 [16] it was 21%; with MCF7 [17], “Dose-dependent effect”; in the test with HT-29 [18] it was 8%; in the test with HT-29 [19] it was 22%. Further, the IC50 in the test with MCF7 [4] amounted to 22 nM. Moreover, the outcome in the test with HT-29 [11] was inactive. Further, the inhibition entry in the test filed under Bos taurus was “Active”. In test [14], the “Ratio IC50” value was found to be 7.33.
